Source: ChEMBL document CHEMBL1152798, “Unsymmetrically disubstituted urea derivatives: a potent class of antiglycating agents” (Bioorg Med Chem, 2009)

Experiment: Antiglycation activity of compound assessed as inhibition of BSA-derived advance glycated end product formation after 7 days by spectrofluorimeter
Format: physicochemical
Conditions: not given; call rule not given here
Procedure, shortened: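 BSA (10 mg/mL) mixed with anhydrous glucose (50 mg/mL) and test sample in equal parts, in sodium phosphate buffer pH 7.4 (67 mM Na2HPO4, 3 mM sodium azide), incubated 37 °C for 7 days. Protein precipitated with TCA and centrifuged, pellet washed with 10% TCA, then redissolved in PBS. AGE fluorescence read at excitation 370 nm, emission 440 nm. % inhibition computed against glycated control (BSA + glucose + buffer).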

Row | Compound | IC50
1 | Cc1cccc(C)c1NC(=O)Nc1ccccc1 | Not Active
2 | Cc1ccc(NC(=O)Nc2cccc(Cl)c2)cc1C | Not Active
3 | Cc1cccc(NC(=O)Nc2ccccc2)c1C | Not Active
4 | Cc1ccc(NC(=O)Nc2ccccc2)c(C)c1 | Not Active
5 | Cc1ccc(C)c(NC(=O)Nc2cccc(Cl)c2)c1 | Not Active
6 | Cc1ccc(NC(=O)Nc2cccc(Cl)c2)c(C)c1 | Not Active
7 | Cc1cccc(NC(=O)Nc2cccc(Cl)c2)c1C | Not Active

More lines, now with the values ahead:

Row | IC50 | Compound
8 | Not Active | Cc1cc(C)cc(NC(=O)Nc2ccccc2)c1
9 | Not Active | Cc1cccc(C)c1NC(=O)Nc1cccc(Cl)c1
10 | Not Active | Cc1ccc(C)c(NC(=O)Nc2ccccc2)c1

Same assay, conditions: read-out: IC50

Row | Compound | IC50 [µM]
11 | O=C(Nc1ccccc1)Nc1ccc(Br)cc1 | 6.1
12 | O=C(Nc1ccccc1)Nc1ccccc1Br | 120
13 | O=C(Nc1cccc(Cl)c1)Nc1ccccc1Br | 6.6
14 | COc1ccc([N+](=O)[O-])cc1NC(=O)Nc1cccc(Cl)c1 | 408
15 | COc1cccc(NC(=O)Nc2cccc(Cl)c2)c1 | 5.8
16 | Cc1cc(C)cc(NC(=O)Nc2cccc(Cl)c2)c1 | 906
17 | COc1cccc(NC(=O)Nc2ccccc2)c1 | 229
18 | O=C(Nc1cccc(Cl)c1)Nc1cccc(Br)c1 | 8.16
19 | O=C(Nc1ccccc1)Nc1cccc(Br)c1 | 4.26
20 | O=C(Nc1ccccc1)Nc1ccc(Cl)c(Cl)c1 | 838

Next, values leading:

Row | IC50 [µM] | Compound
21 | 41.9 | C[C@@H]1O[C@@H](OC[C@H]2O[C@@H](Oc3c(-c4ccc(O)c(O)c4)oc4cc(O)cc(O)c4c3=O)[C@H](O)[C@@H](O)[C@@H]2O)[C@H](O)[C@H](O)[C@H]1O [RUTIN]
22 | 7.27 | O=C(Nc1ccccc1)Nc1cccc([N+](=O)[O-])c1
23 | 6.4 | O=C(Nc1ccc(Br)cc1)Nc1cccc(Cl)c1
24 | 9 | Cc1ccc(NC(=O)Nc2ccccc2)cc1C
25 | 15.2 | O=C(Nc1cccc(Cl)c1)Nc1ccc(Cl)c(Cl)c1
26 | 8.4 | COc1ccc(NC(=O)Nc2ccccc2)cc1
27 | 7.02 | COc1ccccc1NC(=O)Nc1cccc(Cl)c1
28 | 7.14 | COc1ccc(NC(=O)Nc2cccc(Cl)c2)cc1
29 | 162 | COc1ccc([N+](=O)[O-])cc1NC(=O)Nc1ccccc1
